Source: PubChem BioAssay (Sanford-Burnham Center for Chemical Genomics)
EBI2 antag – blocks human EBI2 receptor beta-arrestin signaling; P32249; EBI2 beta-arrestin recruitment, luminescence, 7a,25-OHC stimulated; inhibition, % at 5 µM; hit rate 0.81% among 360,000; in the data active = inhibition above about 38%;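 also: enzyme fragment complementation signal reports receptor beta-arrestin coupling in cells; 0% = agonist plus DMSO wells and 100% = wells without agonist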
Target sequence (P32249 whole entry, looked up, the tested form may be a part): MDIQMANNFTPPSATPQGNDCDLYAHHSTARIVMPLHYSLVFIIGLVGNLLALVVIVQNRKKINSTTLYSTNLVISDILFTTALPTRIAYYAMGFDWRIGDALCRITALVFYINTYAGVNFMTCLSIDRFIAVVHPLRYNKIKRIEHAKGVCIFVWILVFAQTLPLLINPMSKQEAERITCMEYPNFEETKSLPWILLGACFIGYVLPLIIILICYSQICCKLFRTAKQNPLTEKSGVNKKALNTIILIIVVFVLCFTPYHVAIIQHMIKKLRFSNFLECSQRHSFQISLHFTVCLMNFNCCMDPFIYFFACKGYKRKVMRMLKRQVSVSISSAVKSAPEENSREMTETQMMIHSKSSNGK
CXCR6 inh – blocks human CXCR6 beta-arrestin recruitment. hit rate 0.36% among 360,000. AID 602244. O00574. inhibition, % at 20 µM. CHO-K1 PathHunter CXCR6 beta-arrestin, luminescence; in the data active = inhibition above about 34%, passing the limit was not always enough;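 also: antagonist mode with CXCL16 agonist at 10 nM final; 0% = 10 nM CXCL16 with DMSO and 100% = unstimulated wells without agonist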
CCR6 antag – antagonists of human CCR6 receptor. CHO-K1 CCR6 PathHunter beta-arrestin, luminescence, CCL20-stimulated. inhibition, % at 20 µM. hit rate 0.49% among 340,000. AID 493098;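 active = compounds whose inhibition of the agonist-driven luminescence signal at 20 µM reaches about 50%, limit read from the data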;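 also: cells stimulated with CCL20 at 14 nM final; plate controls were DMSO with CCL20 for no effect and DMSO without agonist for full effect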
APJ antag – blocks the human apelin receptor APJ; P35414; hit rate 0.32% among 330,000; inhibition, % at 20 µM; AID 2521; CHO-K1 APJ beta-arrestin complementation, luminescence;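 active = inhibition above about 40% at 20 µM, limit read from the data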;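 also: cells challenged with 10 nM apelin-13 agonist together with compound; plate controls were apelin-13 plus DMSO wells for no effect and DMSO wells lacking apelin-13 for full effect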
Target sequence (P35414 whole entry, looked up): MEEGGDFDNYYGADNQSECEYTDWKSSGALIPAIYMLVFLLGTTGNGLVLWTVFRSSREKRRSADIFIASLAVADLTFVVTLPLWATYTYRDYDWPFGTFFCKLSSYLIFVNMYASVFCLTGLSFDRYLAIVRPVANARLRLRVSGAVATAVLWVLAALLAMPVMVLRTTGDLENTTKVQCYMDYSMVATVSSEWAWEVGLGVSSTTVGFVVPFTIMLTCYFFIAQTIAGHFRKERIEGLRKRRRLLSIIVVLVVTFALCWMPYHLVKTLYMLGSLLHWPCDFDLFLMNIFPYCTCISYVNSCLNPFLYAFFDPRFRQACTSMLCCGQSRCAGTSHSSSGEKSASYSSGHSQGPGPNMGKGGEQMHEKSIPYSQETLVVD
APJ agonist – activates the human apelin receptor APJ; P35414; CHO-K1 APJ PathHunter beta-arrestin, luminescence; 0% DMSO wells, 100% apelin; activation, % at 20 µM; hit rate 0.11% among 330,000; AID 2520;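 active = activation more than six SD over the plate average, tested at 20 µM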;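 also: 0% = DMSO alone and 100% = apelin-13 at 10 nM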
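Test system: CHO-K1 APJ beta-arrestin complementation cell line. Amount: cell density 1000 per well. Controls: DMSO negative, 10 nM Apelin-13 positive. Signal: luminescent beta-gal fragment complementation, chemiluminescent substrate. Read-out basis: agonist-driven arrestin binding to APJ. Timing: compound stimulation 90 min at 25 °C, detection 60 min.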
EBI2 antag conf – confirmation of human EBI2 receptor antagonists; shares compounds with EBI2 antag; EBI2 beta-arrestin luminescence, 7a,25-OHC antagonism; inhibition, % at 5 µM; hit rate 29% among 2,400; AID 651997;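 active = inhibition of at least 50%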
EBI2 ag – activates EBI2, counter-screen for EBI2 antagonists. shares compounds with EBI2 antag. EBI2-expressing cells, agonist mode, luminescence, 60 min; 0% vehicle, 100% 7α,25-dihydroxycholesterol control. activation, % at 5 µM. 2,400 tested, under 10 active;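 active = activation of at least 50%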
bGal counter – beta-galactosidase inhibition counter-screen. shares compounds with EBI2 antag. hit rate 1% among 2,400. purified beta-galactosidase, luminescent Galacton Star, 15 min. AID 652176. inhibition, % at 5 µM;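 active = replicate-average signal at least 3 plate SD below neutral wells, shown as high inhibition, flagging enzyme-inhibiting false positives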;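 also: 0% = DMSO wells with enzyme and 100% = wells lacking enzyme; higher means stronger loss of beta-gal luminescence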
* = called active by the depositor; · = no result given. This is a sample that favours compounds with a hit; in the whole collection about 1.5% have one here.

SMILES | EBI2 antag | CXCR6 inh | CCR6 antag | APJ antag | APJ agonist | EBI2 antag conf | EBI2 ag | bGal counter
N#Cc1c(NC(=O)c2ccccc2Cl)n(Cc2ccccc2)c2nc3ccccc3nc12 | 10.5 | -0.9 | 4.5 | · | · | · | · | ·
COc1ccc(OCC(=O)N2CCC(Cc3ccccc3)CC2)cc1 | 91.6* | 4.9 | 10.5 | 10.8 | -2.2 | 76.7* | 1.9 | 1.2
CC(=O)c1cccc(NC(=S)N2c3ccccc3CC2C)c1 (stereo not given) | -1.8 | 3.9 | -6.6 | 14.3 | -3.4 | · | · | ·
CSc1ccc(/C=N/NC(=O)CN2CCN(Cc3ccccc3Cl)CC2)cc1 | 60.9* | -5.8 | 7.7 | 0.4 | -0.6 | 45.7 | 0.6 | 5.5
O=C(COc1ccc(Cl)cc1)N1CCN(c2ccc([N+](=O)[O-])c(N3CCOCC3)c2)CC1 | 85.3* | -9.8 | 6.3 | -6.8 | -2.4 | 61.4* | 0.1 | 9.4
O=C(c1cc2c(s1)-c1ccccc1OC2)N1CCCC1 | 1.7 | -0.4 | -12.0 | 2.0 | -3.4 | · | · | ·
O=C1C=C(c2ccc3ncccc3c2)C[C@@H](c2ccc3c(c2)OCO3)C1 | 66.3* | 2.7 | 21.9 | 10.8 | -2.6 | 44.7 | -0.8 | -4.5
C=CCOc1ccc(/C=C/C(=O)N2CCCN(S(=O)(=O)c3c(C)noc3C)CC2)cc1 | 62.8* | -5.7 | -4.9 | 1.5 | 1.6 | 48.0 | -1.3 | -4.6
CC(C)Nc1ncnc2c1ncn2[C@H]1CN(Cc2ccc(Cl)cc2)C[C@@H](CO)O1 | 74.4* | 0.4 | · | · | · | 88.3* | -1.7 | -20.2
NS(=O)(=O)c1ccc(CCNc2nn3c(-c4cccc(OC(F)(F)F)c4)cnc3s2)cc1 | -3.4 | -17.0 | · | · | · | · | · | ·
CC1CN(C(=O)c2cc3cc(F)ccc3[nH]2)CC(C)O1 (stereo not given) | -1.5 | -0.5 | 7.9 | -4.8 | 2.4 | · | · | ·
CC(C)(C)NC(=O)C1CCN(C(=O)c2ccc(-c3ccccc3)cc2)CC1 | 47.8* | -6.7 | 10.9 | 4.1 | -2.8 | 46.7 | -0.4 | -16.4
O=[N+]([O-])c1ccc(CN2CCN(c3ccc([N+](=O)[O-])cc3)CC2)cc1 | 9.2 | 0.2 | 21.8 | 6.9 | -0.3 | · | · | ·
O=C(c1cc(-c2ccc(Br)cc2)n[nH]1)N1CCN(C(=O)c2ccccc2Br)CC1 | 84.4* | -0.9 | 5.6 | -7.1 | 1.1 | 51.6* | 1.2 | -14.9
O=[N+]([O-])c1cc(-c2cnc3ccccc3n2)ccc1Oc1ccc(Br)cc1 | 46.2* | 3.8 | 12.9 | -11.1 | 2.4 | 42.3 | 0.3 | 2.9
COc1ccc(-c2oc3c(c2-c2cnc(OC)nc2)C(O)CC3)cc1 (stereo not given) | -1.1 | 5.1 | · | · | · | · | · | ·
Cc1nn(-c2nc3ccccc3s2)c(N)c1-c1ccc(Cl)cc1 | 53.9* | 10.8 | 0.9 | 13.5 | -0.6 | 52.8* | 0.3 | 10.3
Cc1nc(SCc2nc3ccccc3[nH]2)c2oc3cc([N+](=O)[O-])ccc3c2n1 | 48.1* | -6.8 | 11.2 | -32.3 | 2.7 | 58.9* | 0.2 | 1.9
COc1cc(OC)cc(C(=O)NC(=S)Nc2cc3oc4ccccc4c3cc2OC)c1 | 16.8 | 15.2 | 25.0 | 10.1 | -4.9 | · | · | ·
CC1(C)CC(=O)C(=Cc2cn(-c3ccccc3)nc2-c2ccccc2)C(=O)C1 | 38.3 | -11.6 | -29.9 | -5.5 | 6.6 | · | · | ·
CCCC(=O)Nc1ccc(C(=O)/C=C/c2ccc(SC)cc2)cc1 | 43.5* | -3.5 | 4.1 | 2.6 | -0.3 | 38.2 | 0.0 | 6.0
O=C(NCc1ccc(Cl)cc1)C1CCCN(C(=O)c2ccc(Cl)cc2)C1 (stereo not given) | 65.8* | 5.8 | 2.6 | 11.7 | -4.7 | 34.1 | -1.6 | -10.9
Cc1ccccc1CN1C(=O)c2ccccc2C1c1nnnn1-c1ccc2c(c1)OCCO2 (stereo not given) | -0.3 | -9.1 | · | · | · | · | · | ·
CCOC(=O)c1nnc2cc(-c3ccccc3)nn2c1C | -0.1 | 1.5 | -6.0 | 8.2 | -3.7 | · | · | ·
CCOC(=O)C1=CCN(S(=O)(=O)c2ccc(C)cc2)C1c1cccc(C)c1 (stereo not given) | 8.2 | 11.3 | · | · | · | · | · | ·
SMILES | EBI2 antag | CXCR6 inh | CCR6 antag | APJ antag | APJ agonist | EBI2 antag conf | EBI2 ag | bGal counter
OC(c1ccc2ccccc2c1)c1ncc(-c2cccc3ccccc23)[nH]1 (stereo not given) | 2.7 | 0.2 | · | · | · | · | · | ·
CCN(CC)C(=O)C1CCN(C(=O)c2oc3ccc(C)cc3c2C)CC1 | 79.5* | -2.0 | 0.9 | 9.2 | 6.0 | 57.4* | 3.2 | 5.7
COc1cccc(OCCNc2cc(N3CCOCC3)ccc2[N+](=O)[O-])c1 | 44.0* | 11.9 | 13.0 | 13.0 | -3.5 | 33.1 | -0.1 | -2.7
C#Cc1ccc([C@H]2C=C(C(=O)N3CCN(Cc4ccc5c(c4)OCO5)CC3)O[C@@H](OCC)[C@@H]2CCCO)cc1 | 55.4* | -2.2 | 9.9 | 5.4 | 4.6 | 21.6 | 1.3 | 5.1
CCCCCNC(=O)C(C1CC1)n1c(=O)c(-c2ccco2)nc2ccccc21 (stereo not given) | 2.2 | · | · | · | · | · | · | ·
Cc1cc(C)c2c(CN3CCN(c4ccccc4F)CC3)cc(=O)oc2c1 | 19.0 | -1.6 | · | · | · | · | · | ·
Cc1cc(C)c2cc(C(=O)N3CCC(Cc4ccccc4)CC3)[nH]c2c1 | 64.4* | 3.5 | 11.1 | -15.8 | -2.2 | 41.5 | 1.8 | -9.9
O=C(c1cc2ccccc2o1)N1CCN(c2ccccn2)CC1 | 50.7* | -2.7 | 9.9 | -10.9 | 3.4 | 35.0 | -1.3 | -14.6
COc1ccc(-c2cc(C(=O)N3CCN(C(=O)c4ccccc4F)CC3)[nH]n2)cc1 | 32.3 | 0.8 | -2.9 | 11.4 | -7.8 | · | · | ·
Brc1ccc(OCc2nnc(SCC3CCCCC3)o2)cc1 | 69.0* | 2.8 | 6.1 | -16.2 | 2.8 | 26.8 | 0.7 | -5.8
Cc1ccc(Cc2c(C(C)(C)C)nc3cc(C)c(Br)c(C)n23)cc1 | -16.8 | -4.5 | · | · | · | · | · | ·
Cc1cc(Br)cn2c(CC(C)(C)C)c(C3CCCCC3)nc12 | -12.2 | -7.9 | · | · | · | · | · | ·
Cc1ccc(C)c(N2CCN(C(=O)c3cc4c(C)nc5ccccc5c4o3)CC2)c1 | 87.9* | 1.9 | 5.9 | -11.0 | -5.2 | 60.1* | -0.8 | -11.7
O=C(c1ccc(Br)o1)N1CCN(c2ccccn2)CC1 | -0.7 | 3.4 | 10.9 | -16.4 | 0.5 | · | · | ·
CCCC1NC(=O)c2cc3ccccc3cc2-n2c1nc1cc(Cl)ccc1c2=O (stereo not given) | 53.2* | 5.0 | · | · | · | 50.5* | -0.3 | 6.1
O=C(COc1ccc(Br)cc1)N1CCN(c2ncccn2)CC1 | 93.9* | -8.5 | -4.3 | -6.1 | -4.3 | 78.7* | 0.2 | 1.5
